TRPC6 inh: inhibitors of mouse TRPC6 channel; Q61143; HEK293-TRPC6, membrane potential dye, ACh-evoked depolarization; stronger effect = lower value; B-score at 10 µM; 310,000 compounds, 1.1% hits; AID 2553;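 active = B-score under library mean minus 3 SD, initial fluorescence not abnormally high, positive integrated signal ratio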;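 also: B-score derived from integrated fluorescence ratio over the kinetic read; more negative B-score means stronger inhibition of depolarization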
TRPC4 agonist: activators of mouse TRPC4 channel | HEK293 TRPC4beta/mu-opioid, Fluo4 calcium fluorescence; stronger effect = higher value | 310,000 compounds, 0.49% hits | B-score at 10 µM;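 active = B-score above 5 SD of library B-scores, and initial fluorescence ratio not above library mean plus 5 SD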;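 also: positive B-score marks a calcium rise read as TRPC4 activation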
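Test system: HEK293 cells stably co-expressing mouse TRPC4beta and mu-opioid receptor | Schedule: Fluo4 dye loading 45 min at room temperature, 110 s recording | Measured by: Kinetic Fluo4 calcium fluorescence, 5 s baseline at 1 Hz | Evaluation: B score of integrated ratio | Controls: Buffer (low) and maximal DAMGO (high)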
TRPC6 activator: activators of mouse TRPC6 channel | HEK293-TRPC6 membrane potential dye fluorescence; stronger effect = higher value | AID 2550 | Q61143 | 310,000 compounds, 0.13% hits | B-score at 10 µM;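 active = B-score of the integrated fluorescence ratio above library mean plus 3 SD, and starting fluorescence ratio within library mean plus 5 SD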;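 also: higher score means more depolarization so channel activation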
TRPC4 block: blocks the mouse TRPC4 cation channel; Q9QUQ5; HEK293 TRPC4beta/mu-opioid, DAMGO-evoked Fluo4 calcium flux; stronger effect = lower value; B-score at 10 µM; 300,000 compounds, 0.39% hits;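 active = B-score over 3 SD under the library average, no early fluorescence shift, positive overall ratio signal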
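Signal: kinetic Fluo4 fluorescence imaging of calcium influx. Material: stable TRPC4beta/mu-opioid receptor HEK293 cells. Probe or stimulus: DAMGO in two steps, submaximal then maximal.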
TRPC4 potent: TRPC4 (mouse) allosteric potentiation | 310,000 compounds, 0.42% hits | B-score at 10 µM | AID 2227 | HEK293 TRPC4beta/mu-opioid, DAMGO EC20, Fluo-4 Ca2+ flux; stronger effect = higher value | Q9QUQ5;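 active = B-score of calcium response area above 5 SD of library B-scores, with initial fluorescence ratio within 5 SD of library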
Kir21 inh: blocks the mouse Kir2.1 inward-rectifier potassium channel; P35561; HEK293-Kir2.1, FluxOR thallium flux fluorescence; stronger effect = lower value; B-score at 10 µM; 310,000 compounds, 0.85% hits;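 active = fluorescence ratio B-score at or below minus 3 SD of library scores, with starting-brightness B-score within 2 SD, cut at about -4.2 in these data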;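 also: channel flux triggered by added potassium and thallium sulfate stimulus; B-score of peak minus minimum fluorescence over baseline after thallium stimulus; more negative B-score means stronger Kir2.1 block with less thallium influx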
Hits are given with their value; - = inactive. Hits are enriched below; roughly 3% of the tested compounds scored in any of these assays.

SMILES	TRPC6 inh	TRPC4 agonist	TRPC6 activator	TRPC4 block	TRPC4 potent	Kir21 inh
CCOC(=O)C1(CC2CCCCO2)CCN(Cc2nccn2-c2cccc(C)c2)CC1 (stereo unspecified)	-	-	-	-	-	-
CCOC(=O)C1CCCN(C(=O)CCCn2nnnc2CN2CCOCC2)C1 (stereo unspecified)	-	-	-	-	23	-
Cc1ccc(C(=O)OCC(=O)N2CCc3ccccc32)cc1	-	-	-	-	11	-
O=C(Oc1ccc(C(=S)N2CCCCC2)cc1)c1ccccc1	-	-	-	-	-	-4.6
CN(C)CCNC(=O)c1cc2c(s1)-c1ccc(Cl)cc1SC2	-	-	-	-	-	-7.76
COc1cccc(CN(C)CC2CCCN(CCc3ccccc3C)C2)c1 (stereo unspecified)	-	-	-	-	-	-6.55
O=C(CCN1C(=O)/C(=C/c2ccccc2Cl)SC1=S)NCCc1ccc(O)cc1	-	-	-	-	-	-
CCCCN(C)CCNC(=O)c1ccc(Cn2c(=S)[nH]c3ccc(Br)cc3c2=O)cc1	-	-	-	-	25	-
CN(CC(=O)Nc1c(Cl)cccc1Cl)C(=O)CC1Sc2ccccc2NC1=O (stereo unspecified)	-	-	-	-6	-	-
COc1cccc(CNC(=O)CSCc2cnn(-c3ccccc3)c2-n2cccc2)c1	-	-	-	-	-	-5.79
CC(C)(C)NC(=O)C(c1ccco1)N(Cc1ccc2c(c1)OCO2)C(=O)c1snc(C(N)=O)c1N (stereo unspecified)	-	-	-	-	-	-
CCc1cccc(C)c1NC(=S)NCC(c1cccnc1)N(C)C (stereo unspecified)	-	91	-	-	-	-
CN(CCO)C(=O)c1c(NC(=O)c2ccccc2)sc2c1CCCC2	-	-	-	-	-	-
Cc1ccccc1C(=O)c1cccn1CC(=O)NC(C)c1ccccc1 (stereo unspecified)	-	-	-	-	-	-4.4
O=c1oc2ccccc2c(Nc2ccccc2)c1CN1CCCCC1	-	-	-	-7	-	-
CC(=O)NCCC(=O)Nc1nc2ccc(Oc3ccccc3)cc2s1	-	-	-	-	-	-
CC(C)N(CC(N)=O)C(=O)Cc1coc2cc3c(cc12)CCC3	-	-	-	-	13	-
OCCN1CCN(Cc2cccc(Oc3ccc(Cl)cc3)c2)CC1	-	-	-	-	-	-5.2
CNCc1ccccc1Sc1ccc(O)c(O)c1	-	-	-	-	-	-6.5
S=C(NCc1ccccc1)N1CCN(c2ccccc2)CC1	-	-	-	-	-	-
NC(=NC(=O)c1ccc(Cl)cc1)N1N=CCC1c1ccccc1 (stereo unspecified)	-	-	-	-	-	-
NS(=O)(=O)c1ccc(N2CCN(CCOc3ccc(Cl)cc3)CC2)nc1	-	-	-	-	-	-
CCN(CC)CCNC(=O)c1ccc2c(=O)n(CCc3ccccc3)c(=O)[nH]c2c1	-	-	-	-	-	-
CCn1c(=O)c(CCC(=O)NCC2CCCO2)c(C)c2c(C)nn(-c3ccc(C)cc3)c21 (stereo unspecified)	-	-	-	-	-	-
CCOC(=O)C1CCCN(Cc2c(C(=O)N3CCCCC3)nc3c(C)cccn23)C1 (stereo unspecified)	-	-	-	-	-	-
SMILES	TRPC6 inh	TRPC4 agonist	TRPC6 activator	TRPC4 block	TRPC4 potent	Kir21 inh
CCc1ccc2c(c1)[C@]1(C(=O)N2)[C@@H]2C(=O)N(Cc3ccccc3)C(=O)[C@@H]2[C@@H]2CCCN21	-	-	-	-	-	-
COc1ccc(N=Nc2ccc(O)c3ncccc23)cc1	-	-	-	-	-	-
CCOc1ccc(NC(=O)Nc2cc(-c3ccccc3)sc2C(=O)OC)cc1	-	-	-	-	-	-
CC1CCN(c2ccc(-c3cccc(NC(=O)c4ccco4)c3)nn2)CC1	-	-	-	-	-	-
Cc1cc(-c2csc3ncnc(N4CCN(C)CC4)c23)cc(C)c1C	-	-	-	-7	-	-
CCOCCCn1c(=S)[nH]c2cc(C(=O)NCCCN(CC)CC)ccc2c1=O	-	-	-	-	24	-
COC(=O)CN1C(=S)N(c2ccc(Cl)cc2)C(=O)C1CC(=O)Nc1ccc(F)cc1 (stereo unspecified)	-	-	-	-	-	-
Cc1cccc(C)c1NC(=S)NCCc1ccccn1	-	-	-	-	-	-
Nc1c2c(nc3c1CCCC3)CCCC2 (tested in a mixture with another compound)	-	-	-	-6	-	-
CC(=O)c1cccc(Nc2c3c(nc4ccccc24)CCC3)c1	-	-	-	-	-	-
COc1ccc(CCNC(=O)COc2ccc(N(C)S(=O)(=O)c3ccc(Cl)cc3)cc2)cc1	-	-	-	-	-	-5.94
Cc1ccc2c(C)c(C(=O)N3CCC(O)(c4ccccc4)CC3)oc2c1C	-	-	-	-	13	-
CN1CCN(NC(=O)Nc2cc(Cl)cc(Cl)c2)CC1	-	-	-	-	26	-
COc1ccc(CCNC(=O)c2cc3c(=O)n4cccc(C)c4nc3n(Cc3ccco3)c2=N)cc1OC	-	-	-	-	-	-
CCOC(=O)C1(CC2CC2)CCN(Cc2ccc3cccc(F)c3n2)CC1	-	45	-	-8	-	-
Cc1ccc(S(=O)(=O)NC(C)CCc2ccccc2)cc1 (stereo unspecified)	-	-	-	-	-	-4.8
CCOC(=O)N1CCN(C(=O)CSc2nc(=O)n3ccc(C)cc3n2)CC1	-	-	-	-	-	-
O=[N+]([O-])c1ccc(NCc2ccccc2N2CCC(CO)CC2)nc1	-	-	-	-	-	-
C=CCn1c(SC/C=C/c2ccccc2)nnc1-c1sc(N)nc1C	-	-	-	-	-	-5.7
N#C/C(=C\c1cc2c(cc1Br)OCO2)C(=O)NCC1CCCO1 (stereo unspecified)	-	-	-	-	-	-
CC1CC(C)C[N+](=C2C=C(N3CCCC3)CC(C)(C)C2)C1 (stereo unspecified)	-	-	-	-	-	-5.8
